Source: PubChem
The list is not random: actives were taken first. Their share in the collection is about 0.77%.
bIAP activator: bovine intestinal alkaline phosphatase activators, primary screen, biochemical, bovine IAP, CDP-star luminescence; alkaline phosphatase, intestinal [Bos taurus]; purified bovine IAP, 30 min; active compounds read high; fold of DMSO-control signal, blank-subtracted; activation factor at 20 µM; actives 0.17% (n = 200,000);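 active = activation factor of 2 or more at 20 µM, a signal rise over negative controls twice the positive control's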
mIAP act: activators of mouse IAP, primary screen, biochemical, luminescence, uHTS; activation factor at 10 µM; intestinal alkaline phosphatase [Mus musculus]; actives 0.24% (n = 330,000); muIAP, CDP-Star luminescence, 30 min; active compounds read high; 1 = vehicle-only enzyme signal, 0 = enzyme-free wells;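 active = activation factor of at least 2 at 20 µM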
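Assay system: mouse IAP enzyme; Reagent: CDP-Star chemiluminescent phosphatase substrate; Compound: DMSO-dissolved test compounds; Incubation: 30 min, room temperature; Technique: luminescence from enzymatic CDP-Star hydrolysis; Controls: DMSO-only wells and no-enzyme negative control.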
bIAP inhibitor: bovine intestinal alkaline phosphatase inhibitors, primary screen, selectivity assay for TNAP inhibitor project, biochemical, bovine IAP, CDP-star luminescence. alkaline phosphatase, intestinal [Bos taurus]. 190,000 tested, under 10 active. AID 1019, 2008. purified bovine IAP, 30 min. inhibition, % at 20 µM;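 active = over 50% inhibition of intestinal alkaline phosphatase at 20 µM in the single-dose screen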
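Assay system – bovine IAP enzyme · Quantity – bovine IAP at 1/65,000,000 final dilution · Detection – CDP-star luminescence signal · Times – 30 min reaction at room temperature · Also added – CDP-star substrate at 30 µM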
mIAP block: inhibitors of mouse IAP, primary screen, biochemical, luminescence, uHTS. inhibition, % at 10 µM. purified mouse IAP, CDP-Star luminescence, 30 min. intestinal alkaline phosphatase [Mus musculus]. actives 0.2% (n = 330,000). AID 2806, 2010;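 active = inhibition of at least 40% at 10 µM in the primary screen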;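 also: plate controls were DMSO with enzyme for no effect and no enzyme wells for full effect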
hIAP activ: human IAP activators, primary screen, biochemical, luminescence, uHTS; Intestinal-type alkaline phosphatase (Homo sapiens), P09923; actives 0.16% (n = 330,000); AID 2524, 2010; purified human IAP, CDP-Star luminescence, 30 min; active compounds read high; 1 = vehicle-only enzyme, 0 = enzyme-free background; activation factor at 10 µM;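 active = activation factor of the enzyme at least 2-fold when tested at 20 µM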
Target sequence (P09923 whole entry, looked up): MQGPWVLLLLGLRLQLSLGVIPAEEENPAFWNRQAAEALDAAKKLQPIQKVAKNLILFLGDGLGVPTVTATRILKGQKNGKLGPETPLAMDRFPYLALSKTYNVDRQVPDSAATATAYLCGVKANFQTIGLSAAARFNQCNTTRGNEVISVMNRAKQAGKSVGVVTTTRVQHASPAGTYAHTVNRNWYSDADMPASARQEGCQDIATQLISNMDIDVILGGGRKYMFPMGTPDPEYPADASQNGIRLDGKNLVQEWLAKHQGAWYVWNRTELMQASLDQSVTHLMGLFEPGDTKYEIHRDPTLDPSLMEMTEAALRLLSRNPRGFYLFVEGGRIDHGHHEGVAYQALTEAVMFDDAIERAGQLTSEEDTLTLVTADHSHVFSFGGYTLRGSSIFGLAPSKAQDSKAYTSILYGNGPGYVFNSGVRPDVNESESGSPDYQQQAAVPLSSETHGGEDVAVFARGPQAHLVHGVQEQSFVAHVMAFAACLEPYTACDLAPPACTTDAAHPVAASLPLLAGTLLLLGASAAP
hIAP inh: human IAP inhibitors, primary screen, biochemical, luminescence, uHTS; purified IAP, CDP-Star luminescence, 30 min; actives 0.12% (n = 330,000); Intestinal-type alkaline phosphatase (Homo sapiens), P09923; inhibition, % at 10 µM;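 active = inhibition reaching a set limit with compound at 10 µM in the primary screen, cut at about 35% in these data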;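 also: plate controls were DMSO wells with enzyme for no effect and no-enzyme buffer wells for full effect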
mIAP inh confirm: inhibitors of mouse IAP, confirmation, biochemical, luminescence, single concentration | AID 434971, 2010 | actives 4.7% (n = 11,000) | inhibition, % at 10 µM | purified mouse IAP, CDP-Star luminescence, 30 min | shares compounds with mIAP block;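 active = inhibition of at least 40% at 10 µM in either of the two replicates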;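 also: plate controls were DMSO wells with enzyme for no effect and buffer wells lacking enzyme for full effect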
Starred values were filed as active, the others as inactive; i = inactive; . = no result shown.

SMILES	bIAP activator	mIAP act	bIAP inhibitor	mIAP block	hIAP activ	hIAP inh	mIAP inh confirm
S=C(Nc1ccc(Nc2ccccc2)cc1)NC1CCCCCC1	0.9	1.19	10.8	-19.3	1.03	-3.3	.
COc1ccc(CN(CC2CCC(C(=O)O)CC2)C(=S)Nc2ccccc2OC)cc1 (stereo not drawn)	1.1	0.947	-6.7	5.3	1.03	-2.9	.
O=C(CCCN1C(=O)/C(=C/c2ccco2)SC1=S)Nc1ccccc1C(=O)O	.	0.309	.	69.1*	0.927	7.3	61.5*
O=C(/C=C/c1ccco1)NC(=S)Nc1ccccc1O	1.1	0.545	-6.0	45.5*	0.893	10.7	53.7*
O=C(NNc1cc(Cl)ccc1Cl)C1CCC1	.	1.06	.	-5.7	0.965	3.5	.
CC1=C(C)C(=O)C(N2CCOCC2)=CC1=O	0.9	.	13.5	.	.	.	.
Cn1nc(C(=O)Nc2ccc(S(=O)(=O)Nc3ncccn3)cc2)ccc1=O	.	0.936	.	6.4	0.983	1.7	.
FC(F)Sc1ccc(NC(=S)NC2CCC(NC(=S)Nc3ccc(SC(F)F)cc3)CC2)cc1 (stereo not drawn)	0.6	2.45*	36.0	-145.1	1.06	-6.5	-135.1
COc1cc(/C=N/N2C(=O)CSC2=S)ccc1O	0.7	0.475	26.1	52.5*	1.03	-2.9	65.0*
COc1ccccc1CNC(=O)CCNS(=O)(=O)c1ccc2[nH]c(=O)oc2c1	.	0.592	.	40.8*	0.998	0.2	74.6*
Cc1c(Br)c(O)c(Br)c2sc(=O)oc12	.	0.41	.	59.0*	1.09	-8.9	65.4*
Cc1ccc2[nH]c3c(NCc4ccccc4)ncnc3c2c1	.	3.04*	.	-204.3	1.51	-50.8	-148.9
Cc1cc(C)cc(C(=O)N(NC(=O)Nc2ccc(Cl)cc2)C(C)(C)C)c1	1	4.35*	-3.1	-334.6	1.3	-29.9	-322.5
Cc1ccc(S(=O)(=O)Nc2ccc(O)c(Sc3ncn[nH]3)c2)cc1	1	0.501	1.2	49.9*	1.04	-3.8	65.1*
CCc1nn2c(=O)cc(COC(=O)c3ccc(SC)cc3OC)nc2s1	.	0.945	.	5.5	1.06	-6.0	.
Cc1ccc2[nH]c(=O)c(C(c3nnnn3CC3CCCO3)N3CCc4ccccc4C3)cc2c1 (stereo not drawn)	1	0.298	3.6	70.2*	1.12	-12.2	74.2*
O=S(=O)(Cc1c(F)cccc1Cl)c1ncn[nH]1	1.1	1.06	-8.7	-6.1	1.07	-7.2	.
O=C(O)c1ccccc1C(=O)Nc1ccc(Br)c(C(F)(F)F)c1	.	1.09	.	-8.7	0.965	3.5	.
Cc1ccc(C)c(NC(=O)CCNS(=O)(=O)c2ccc3[nH]c(=O)oc3c2)c1	.	0.301	.	69.9*	1.03	-3.5	82.3*
COc1cccc(NC(=O)NC2CCCCCCC2)c1	.	2.05*	.	-105.3	1.14	-13.5	-167.0
C[C@@H]1CN([C@H](C)CO)C(=O)c2cc(NC(=O)Nc3cccc4ccccc34)ccc2O[C@H]1CN(C)Cc1ccc(C(F)(F)F)cc1	.	3.31*	.	-230.7	1.1	-9.8	-120.2
O=C(Nc1ccc(Cl)c(C(F)(F)F)c1)NC1CC2CCCC(C1)N2Cc1ccccc1 (stereo not drawn)	2.3*	8.9*	-130.3	i	1.92	-92.0	i
C[C@@H](C(=O)Nc1ccc2ccccc2c1)[C@H]1C[C@]1(C)[C@H](NC(=O)c1cccnc1)c1ccccc1	0.8	1.81	18.3	-81.2	0.869	13.1	.
Cn1ncc2c(NNC(=O)c3ccc(O)cc3)ncnc21	1.3	0.702	-33.4	29.8	1.19	-19.2	.
CN(C)NC(=S)Nc1cccc(C(F)(F)F)c1	.	0.935	.	6.5	0.889	11.1	.
SMILES	bIAP activator	mIAP act	bIAP inhibitor	mIAP block	hIAP activ	hIAP inh	mIAP inh confirm
CC(=O)c1ccc(N(C(=O)c2ccco2)C(C(=O)NC2CCCC2)c2cccs2)cc1 (stereo not drawn)	.	0.939	.	6.1	0.968	3.2	.
NS(=O)(=O)c1ccc(-c2ccc(/C=N/NC(=O)c3ccc([N+](=O)[O-])cc3)o2)cc1	.	0.578	.	42.2*	1.38	-38.3	45.2*
COc1ccc(N=C2NC(=O)/C(=C/c3ccco3)S2)cc1	.	0.746	.	25.4	0.899	10.1	.
Cc1ccc(C)c(N=Cc2cc3c(cc2[N+](=O)[O-])OCO3)c1	0.9	0.666	7.5	33.4	0.959	4.1	.
O=c1cc(-c2ccccc2)oc2cc(O)c(O)c(O)c12	.	0.95	.	5.0	1.22	-22.3	.
CCOP(=O)(OCC)C(NC(=O)Nc1ccc(C)c(Cl)c1)c1ccccc1 (stereo not drawn)	1.1	3.37*	-5.5	-237.1	0.916	8.4	-158.7
Cc1cc(F)ccc1S(=O)(=O)Nc1ccc(O)c(Sc2ncn[nH]2)c1	.	0.303	.	69.7*	1.06	-5.6	65.9*
CC[C@H](C)[C@@H](C(=O)NCCCCCCCCCCC(=O)N1CCN(C(=O)OC(C)(C)C)CC1)n1cc(CCCCN=C(NC(=O)OC(C)(C)C)NC(=O)OC(C)(C)C)nn1	.	2.25*	.	-125.4	0.939	6.1	-128.5
O=C(O)c1ccccc1NS(=O)(=O)c1ccc2c3c(cccc13)C(=O)N2	0.9	0.919	5.1	8.1	0.852	14.8	.
NNC(=O)c1cc(O)c(O)c(O)c1	0.8	0.366	24.9	63.4*	0.967	3.3	71.1*
O=C(NCC1CCN(Cc2cccc(Cl)c2)CC1)Nc1ccccc1Cl	.	2.73*	.	-172.9	1.58	-58.3	-117.5
O=C(CCCN1C(=O)/C(=C\c2ccco2)SC1=S)Nc1ccc(O)cc1C(=O)O	.	0.319	.	68.1*	0.787	21.3	74.9*
CCCCCCCCn1ccc(=N)cc1	.	1.05	.	-4.7	0.975	2.5	.
COc1cc(NC(=O)NC2Cc3ccccc3C2)cc(OC)c1	.	3.37*	.	-237.4	1.28	-28.4	-168.8
CN(Cc1cccnc1)C(=O)CNC(=O)COc1ccccc1	.	1.02	.	-1.9	1.05	-5.5	.
O=C(Nc1cccc(-c2cccc(Cl)c2)c1)C1CCN(Cc2ccc(CO)o2)CC1	.	3.96*	.	-295.6	1.12	-11.6	-161.0
